In all, about 190,000 compounds went through this assay and about 660 (0.35%) were called active. This is one part of a sample in which actives are shown more often than they occur. A number with no mark means an inactive call.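 The calls were made as follows: active = activation factor of 2 or more at 20 µM; inactive = the rest.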
The molecules below were run against Mannose-6-phosphate isomerase (Homo sapiens) (UniProt P34949) (assay: human PMI activators, high substrate, primary screen, biochemical, fluorescence intensity, near-saturating mannose 6-phosphate (AID 1216)). Conditions: coupled PMI enzyme assay, resazurin fluorescence, 20 min; at 20 µM; active compounds read high; 1 = untreated enzyme, 0 = substrate-free blank.
Sequence of Mannose-6-phosphate isomerase (Homo sapiens) (P34949 whole entry, looked up): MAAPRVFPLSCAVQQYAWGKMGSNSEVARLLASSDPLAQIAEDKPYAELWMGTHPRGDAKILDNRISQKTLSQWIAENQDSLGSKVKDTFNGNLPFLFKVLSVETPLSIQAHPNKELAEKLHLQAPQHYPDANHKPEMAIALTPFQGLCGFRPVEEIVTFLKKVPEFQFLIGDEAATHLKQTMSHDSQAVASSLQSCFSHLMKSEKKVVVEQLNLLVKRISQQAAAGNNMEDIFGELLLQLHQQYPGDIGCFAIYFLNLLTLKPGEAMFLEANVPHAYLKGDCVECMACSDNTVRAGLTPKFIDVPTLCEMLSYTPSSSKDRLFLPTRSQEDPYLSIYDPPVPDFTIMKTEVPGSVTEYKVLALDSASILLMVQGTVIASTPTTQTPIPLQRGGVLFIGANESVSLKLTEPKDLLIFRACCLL
Procedure, shortened: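 Material: human phosphomannose isomerase with PGI, G6PDH, diaphorase coupling enzymes. Quantity: 15 ng/mL PMI. Medium: HEPES pH 7.4 buffer with MgCl2 and Tween-20. Reagent: Near-saturating mannose-6-phosphate, 1.0 mM. Compound: 20 µM single dose. Times: enzyme reaction with compound 20 min at room temperature. Detection: resorufin fluorescence at Ex 544/Em 590 nm.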

First: c1ccc2[nH]c(-c3nc4ccccc4[nH]3)nc2c1
Second: O=C(Nc1ccccc1)c1cc2ccccc2[nH]1
The activation factor of the first is higher: 1.1 for the first, 0.9 for the second.

First: CCOc1ccc(C2c3[nH]c4ccccc4c3CCN2Cc2cn(CC)nc2C)cc1 (configuration not stated)
Second: Cc1cccc(C)c1NC(=O)c1ccc(CN2CCc3ccccc3C2)cc1
The activation factor of the first is lower: 0.8 for the first, 1 for the second.

First: CN(C)CC(C)(C)CNC(=O)c1cc(Br)cc(Br)c1O
Second: CCOC(=O)C(CC)/C(C)=N\NC(=O)c1cccc(C)c1 (configuration not stated)
The activation factor of the first is lower: 0.8 for the first, 0.9 for the second.

`O=C1C2C3C=CC(C4CC34)C2C(=O)N1c1nccs1` (configuration not stated) and `Cc1ccc(N2C(=O)C3CC3C2=O)cc1` (configuration not stated) are the same in activation factor: 1 for the first, 1 for the second.

Going from `CCN(CC)CC1(O)CCN(C(=O)c2ccc(Cl)c(Cl)c2)CC1` to `C/C(N)=C(/C#N)C(=O)COC(=O)C1CCN(C(=O)c2ccc(Cl)cc2)CC1`, the activation factor rises from 0.9 to 1.

Going from `O=C(O)c1ccc(N/N=C/c2cn(-c3ccccc3)nc2-c2cccs2)cc1` to `O=c1c2ccccc2c(-c2ccccc2)nn1Cc1ccccc1`, the activation factor falls from 1.7 to 1.

First: CCNC(=S)NNC(=O)c1ccc2ncccc2c1
Second: O=C(NNC(=O)c1cccnc1)Nc1ccccc1
The activation factor of the first is lower: 1 for the first, 1.1 for the second.

Compared with `Cc1ccc(NC(=O)N2CCSc3ccccc32)cc1`, `COc1ccc(NC(=O)C(C)SCc2ccccc2)cc1` (configuration not stated) is higher in activation factor: 0.9 for the first, 1 for the second.

Compared with `O=C(CNCc1ccc(Cl)cc1)Nc1cccc(C(=O)O)c1`, `C/C=C/C=C/C(=O)OCC(=O)Nc1ccc(Cl)cc1` is lower in activation factor: 1.1 for the first, 1 for the second.

Compared with `Cn1c(CO)cnc1SCc1ccccc1`, `Cc1ccc(N2C(=O)C(Cc3ccccc3)NC2=S)cc1` (configuration not stated) is lower in activation factor: 1.1 for the first, 0.8 for the second.

First: COc1ccc(NC(=O)COc2ccc(C(=O)OCC(=O)N(C)C3CCS(=O)(=O)C3)cc2OC)cc1 (configuration not stated)
Second: CCc1cc2cc(OC)ccc2nc1SCC(=O)Nc1cc(OC)c(OC)cc1C(=O)O
The activation factor of the first is higher: 1.1 for the first, 0.8 for the second.

`Cc1ccnc(NC(=O)CCC(=O)N(CC(=O)NCCc2ccccc2)Cc2cccs2)c1` and `CCc1cccc(C)c1NC(=S)N(CCCN1CCN(C)CC1)Cc1cccs1` are the same in activation factor: 1 for the first, 1 for the second.

First: Cc1cc(Cl)ccc1C(=O)C1CCCN(C(=O)CCN2CCCO2)C1 (configuration not stated)
Second: CCOC(=O)N1CCN(C(=O)Cn2cnc3ccccc3c2=O)CC1
The activation factor of the first is higher: 1.1 for the first, 1 for the second.

Compared with `Cc1ccc(N(CCC(=O)O)S(=O)(=O)c2cccc(C(F)(F)F)c2)cc1`, `O=C(OCc1ccc([N+](=O)[O-])cc1)c1ccccn1` is lower in activation factor: 1.1 for the first, 0.9 for the second.

Compared with `O=[N+]([O-])c1ccc(N2CCN(S(=O)(=O)c3ccccc3)CC2)cc1N1CCc2ccccc2C1`, `COc1ccc(NC(=O)c2sc(N3CCOCC3)nc2-c2ccccc2)c(OC)c1` is higher in activation factor: 0.9 for the first, 1 for the second.

`COc1ccc(/C=N/N=C2/C(=O)Nc3ccccc32)cc1O` and `COc1cc(/C=N/O)ccc1OCc1ccc([N+](=O)[O-])cc1` are the same in activation factor: 1 for the first, 1 for the second.

Compared with `CS/C(=C\[N+](=O)[O-])Nc1ccc(C)cc1`, `COc1ccc(NC(=S)SC)cc1OC` is lower in activation factor: 1 for the first, 0.7 for the second.

Compared with `Cn1cnnc1Sc1ccc(S(C)(=O)=O)cc1[N+](=O)[O-]`, `O=C(/C=C/c1ccc(Cl)c([N+](=O)[O-])c1)c1cccnc1` is higher in activation factor: 0.9 for the first, 1.1 for the second.

Going from `O=C(Nc1cnccn1)c1cccnc1` to `CCC(CC)C(=O)Nc1ccc(S(=O)(=O)Nc2nccs2)cc1`, the activation factor falls from 1 to 0.9.

First: CC(CCO)Nc1nc2c([nH]1)c(=O)n(C)c(=O)n2C (configuration not stated)
Second: CCCSc1nc2c(c(=O)n(C)c(=O)n2C)n1Cc1ccc(C)cc1
The activation factor of the first is lower: 0.9 for the first, 1 for the second.

First: CCn1c(N)c(Br)c(=O)[nH]c1=O
Second: Cc1cc(C(=O)COC(=O)C2CC2)c(C)n1-c1ccc(F)cc1
The activation factor of the first is higher: 1.1 for the first, 0.9 for the second.

Going from `CC(=O)Nc1sc2c(c1C(c1cccc(F)c1)N1CCN(CCO)CC1)CCCC2` (configuration not stated) to `Cc1cc(SCC(=O)NCCN2C(=O)CSC2=O)nc2ccccc12`, the activation factor rises from 1.1 to 1.2.

In the case of `S=c1ccc2ccccc2[nH]1`, the activation factor is reported as 2.8 (active).
For `O=C(O)c1ccc(N/N=C/c2ccc3ncccc3c2)cc1`, the activation factor was 2.3 (active).
`CSc1c(SCc2ccccc2)cnn(Cc2ccccc2)c1=O` was tested, and the activation factor was 2.4 (active).
With `Cc1cccc(C)c1NC(=O)C1(C)c2cccc[n+]2CC(=O)N1Cc1cccs1` (configuration not stated) the activation factor was 2 (active).
With `O=C(NN=C1CCC(=NNC(=O)c2cccnc2)CC1)c1cccnc1` the activation factor was 2 (active).
In the case of `Cc1ccc(NN=Nc2nc3c([nH]2)c(=O)n(C)c(=O)n3C)cc1`, the activation factor is reported as 2 (active).
With `C=C1c2cc(CC)ccc2NC(=O)N1c1ccc(C)cc1` the activation factor was 2.1 (active).
With `COc1cc(C(=O)OCc2ccc([N+](=O)[O-])cc2)cc(OC)c1OC` the activation factor was 2 (active).

From PubChem BioAssay AID1216 (Sanford-Burnham Center for Chemical Genomics, 2008)
